According to ChEMBL document CHEMBL1134325, “Diaminoindanes as microsomal triglyceride transfer protein inhibitors” (J Med Chem, 2001):
pIC50: −log10 of the molar value.

Key:
Canis familiaris [1] = assay: Inhibition of plasma total cholesterol in the normolipidemic dogs after day 4 of oral administration of 1 mg/kg/ day; assay type: functional, Canis lupus familiaris
How it was run: (§1)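 Normolipidemic dogs dosed once daily for 4 days by oral gavage, compound suspended in cornstarch vehicle. Plasma sampled 24 h after dosing on days 0, 2, 3 and 4, assayed for triglycerides and total cholesterol (mg/dL). Mean percent inhibition versus day-0 level is given for treated dogs; n = 6 per group; significance by one-way ANOVA, p < 0.05.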

Canis familiaris [2] = assay: Inhibition of plasma total cholesterol in the normolipidemic dogs after day 2 of oral administration of 1 mg/kg/ day.; assay type: functional, Canis lupus familiaris; how it was run: as §1
Canis familiaris [3] = assay: Inhibition of plasma total cholesterol in the normolipidemic dogs after day 3 of oral administration of 5 mg/kg/ day.; assay type: functional, Canis lupus familiaris; how it was run: as §1
Rattus norvegicus [4] = assay: Inhibition of total cholesterol in normolipidemic rats after 24 hr of 10 mg/kg oral dosing; assay type: functional
How it was run: (§2)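 Overnight-fasted normolipidemic rats received a single oral dose in cornstarch vehicle. Blood was drawn at 2, 6 and 24 h post-dose and assayed for triglycerides and total cholesterol, with free access to food after the 6 h sample. Value is mean percent inhibition versus a separate vehicle-treated group, unpaired t test p < 0.05, NS = no significant change, N = 6.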

Rattus norvegicus [5] = assay: Inhibition of plasma triglycerides in normolipidemic rats after 2 hr of 10 mg/kg oral dosing; assay type: functional; how it was run: as §2
Rattus norvegicus [6] = assay: Inhibition of plasma triglycerides in normolipidemic rats after 2 hr of 50 mg/kg oral dosing; assay type: functional; how it was run: as §2
Canis familiaris [7] = assay: Inhibition of plasma total cholesterol in the normolipidemic dogs after day 4 of oral administration of 10 mg/kg/ day.; assay type: functional, Canis lupus familiaris; how it was run: as §1
Canis familiaris [8] = assay: Inhibition of plasma total triglycerides in the normolipidemic dogs after day 4 of oral administration of 1 mg/kg/ day; assay type: functional, Canis lupus familiaris
Canis familiaris [9] = assay: Inhibition of plasma total cholesterol in the normolipidemic dogs after day 4 of oral administration of 2.5 mg/kg/ day; assay type: functional, Canis lupus familiaris; how it was run: as §1
Canis familiaris [10] = assay: Inhibition of plasma total triglycerides in the normolipidemic dogs after day 0 of oral administration of 2.5 mg/kg/ day.; assay type: functional, Canis lupus familiaris; how it was run: as §1
Canis familiaris [11] = assay: Inhibition of plasma total triglycerides in the normolipidemic dogs after day 3 of oral administration of 5 mg/kg/ day.; assay type: functional, Canis lupus familiaris
Canis familiaris [12] = assay: Inhibition of plasma total cholesterol in the normolipidemic dogs after day 0 of oral administration of 2.5 mg/kg/ day.; assay type: functional, Canis lupus familiaris; how it was run: as §1
Canis familiaris [13] = assay: Inhibition of plasma total triglycerides in the normolipidemic dogs after day 2 of oral administration of 5 mg/kg/ day.; assay type: functional, Canis lupus familiaris; how it was run: as §1
Canis familiaris [14] = assay: Inhibition of plasma total triglycerides in the normolipidemic dogs after day 4 of oral administration of 5 mg/kg/ day; assay type: functional, Canis lupus familiaris
Canis familiaris [15] = assay: Inhibition of plasma total triglycerides in the normolipidemic dogs after day 4 of oral administration of 2.5 mg/kg/ day; assay type: functional, Canis lupus familiaris
Canis familiaris [16] = assay: Inhibition of plasma total cholesterol in the normolipidemic dogs after day 3 of oral administration of 1 mg/kg/ day.; assay type: functional, Canis lupus familiaris; how it was run: as §1
Canis familiaris [17] = assay: Inhibition of plasma total triglycerides in the normolipidemic dogs after day 4 of oral administration of 10 mg/kg/ day; assay type: functional, Canis lupus familiaris
Canis familiaris [18] = assay: Inhibition of plasma total cholesterol in the normolipidemic dogs after day 3 of oral administration of 2.5 mg/kg/ day.; assay type: functional, Canis lupus familiaris; how it was run: as §1
Rattus norvegicus [19] = assay: Inhibition of plasma triglycerides in normolipidemic rats after 6 hr of 50 mg/kg oral dosing; assay type: functional; how it was run: as §2
Canis familiaris [20] = assay: Inhibition of plasma total cholesterol in the normolipidemic dogs after day 2 of oral administration of 2.5 mg/kg/ day.; assay type: functional, Canis lupus familiaris; how it was run: as §1
Canis familiaris [21] = assay: Inhibition of plasma total triglycerides in the normolipidemic dogs after day 2 of oral administration of 1 mg/kg/ day.; assay type: functional, Canis lupus familiaris; how it was run: as §1
Rattus norvegicus [22] = assay: Inhibition of plasma triglycerides in normolipidemic rats after 6 hr of 10 mg/kg oral dosing; no significant change; assay type: functional, organism-based; parameters: dose 10 mg/kg; how it was run: as §2
Canis familiaris [23] = assay: Inhibition of plasma total cholesterol in the normolipidemic dogs after day 0 of oral administration of 1 mg/kg/ day.; assay type: functional, Canis lupus familiaris; how it was run: as §1
Canis familiaris [24] = assay: Inhibition of plasma total triglycerides in the normolipidemic dogs after day 3 of oral administration of 10 mg/kg/ day.; assay type: functional, Canis lupus familiaris
Canis familiaris [25] = assay: Inhibition of plasma total triglycerides in the normolipidemic dogs after day 0 of oral administration of 5 mg/kg/ day.; assay type: functional, Canis lupus familiaris; how it was run: as §1
Canis familiaris [26] = assay: Inhibition of plasma total cholesterol in the normolipidemic dogs after day 0 of oral administration of 5 mg/kg/ day.; assay type: functional, Canis lupus familiaris; how it was run: as §1
Canis familiaris [27] = assay: Inhibition of plasma total cholesterol in the normolipidemic dogs after day 4 of oral administration of 5 mg/kg/ day; assay type: functional, Canis lupus familiaris; how it was run: as §1
Rattus norvegicus [28] = assay: Inhibition of total cholesterol in normolipidemic rats after 6 hr of 10 mg/kg oral dosing; assay type: functional; how it was run: as §2
Canis familiaris [29] = assay: Inhibition of plasma total cholesterol in the normolipidemic dogs after day 2 of oral administration of 5 mg/kg/ day.; assay type: functional, Canis lupus familiaris; how it was run: as §1
Rattus norvegicus [30] = assay: Inhibition of plasma triglycerides in normolipidemic rats after 24 hr of 50 mg/kg oral dosing; assay type: functional; how it was run: as §2
Canis familiaris [31] = assay: Inhibition of plasma total triglycerides in the normolipidemic dogs after day 0 of oral administration of 1 mg/kg/ day.; assay type: functional, Canis lupus familiaris; how it was run: as §1
Canis familiaris [32] = assay: Inhibition of plasma total triglycerides in the normolipidemic dogs after day 3 of oral administration of 2.5 mg/kg/ day.; assay type: functional, Canis lupus familiaris
Canis familiaris [33] = assay: Inhibition of plasma total cholesterol in the normolipidemic dogs after day 2 of oral administration of 10 mg/kg/ day.; assay type: functional, Canis lupus familiaris; how it was run: as §1
Rattus norvegicus [34] = assay: Inhibition of total cholesterol in normolipidemic rats after 2 hr of 50 mg/kg oral dosing; assay type: functional; how it was run: as §2
Rattus norvegicus [35] = assay: Inhibition of total cholesterol in normolipidemic rats after 2 hr of 10 mg/kg oral dosing; assay type: functional; how it was run: as §2
Canis familiaris [36] = assay: Inhibition of plasma total triglycerides in the normolipidemic dogs after day 2 of oral administration of 10 mg/kg/ day.; assay type: functional, Canis lupus familiaris; how it was run: as §1
[37] = molecular target: T1, Microsomal triglyceride transfer protein large subunit (Homo sapiens, UniProt P55157); assay: In vitro inhibitory activity against MTP using MTP transfer assay
T1 sequence (P55157 whole entry): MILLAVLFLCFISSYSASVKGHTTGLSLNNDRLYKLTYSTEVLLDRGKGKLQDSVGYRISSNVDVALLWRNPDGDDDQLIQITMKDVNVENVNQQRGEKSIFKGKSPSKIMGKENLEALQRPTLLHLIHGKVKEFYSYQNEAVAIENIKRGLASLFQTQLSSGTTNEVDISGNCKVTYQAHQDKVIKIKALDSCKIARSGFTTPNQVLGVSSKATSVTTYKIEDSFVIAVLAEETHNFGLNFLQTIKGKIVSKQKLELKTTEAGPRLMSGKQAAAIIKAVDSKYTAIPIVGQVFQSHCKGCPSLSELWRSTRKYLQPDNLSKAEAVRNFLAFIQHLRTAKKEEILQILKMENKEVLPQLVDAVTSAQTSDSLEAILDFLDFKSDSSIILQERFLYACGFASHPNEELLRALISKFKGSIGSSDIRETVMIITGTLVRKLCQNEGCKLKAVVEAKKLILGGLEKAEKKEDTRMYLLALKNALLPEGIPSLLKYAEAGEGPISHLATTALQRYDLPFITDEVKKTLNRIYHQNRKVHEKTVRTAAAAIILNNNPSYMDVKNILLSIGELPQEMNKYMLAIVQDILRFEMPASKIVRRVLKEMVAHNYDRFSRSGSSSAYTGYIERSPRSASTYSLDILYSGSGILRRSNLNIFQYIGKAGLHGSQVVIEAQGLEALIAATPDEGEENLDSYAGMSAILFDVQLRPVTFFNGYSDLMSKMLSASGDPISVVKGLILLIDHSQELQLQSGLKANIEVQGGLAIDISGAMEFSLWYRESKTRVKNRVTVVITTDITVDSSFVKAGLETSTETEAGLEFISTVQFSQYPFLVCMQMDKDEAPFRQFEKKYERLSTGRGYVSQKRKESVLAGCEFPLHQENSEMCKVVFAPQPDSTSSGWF

Rattus norvegicus [38] = assay: Inhibition of total cholesterol in normolipidemic rats after 6 hr of 50 mg/kg oral dosing; assay type: functional; how it was run: as §2
Rattus norvegicus [39] = assay: Inhibition of plasma triglycerides in normolipidemic rats after 24 h of 10 mg/kg oral dosing; assay type: functional; how it was run: as §2
Canis familiaris [40] = assay: Inhibition of plasma total triglycerides in the normolipidemic dogs after day 0 of oral administration of 10 mg/kg/ day.; assay type: functional, Canis lupus familiaris; how it was run: as §1
Rattus norvegicus [41] = assay: Inhibition of total cholesterol in normolipidemic rats after 24 hr of 50 mg/kg oral dosing; assay type: functional; how it was run: as §2
Canis familiaris [42] = assay: Inhibition of plasma total triglycerides in the normolipidemic dogs after day 2 of oral administration of 2.5 mg/kg/ day.; assay type: functional, Canis lupus familiaris; how it was run: as §1
Canis familiaris [43] = assay: Inhibition of plasma total triglycerides in the normolipidemic dogs after day 3 of oral administration of 1 mg/kg/ day.; assay type: functional, Canis lupus familiaris; how it was run: as §1
Canis familiaris [44] = assay: Inhibition of plasma total cholesterol in the normolipidemic dogs after day 3 of oral administration of 10 mg/kg/ day.; assay type: functional, Canis lupus familiaris; how it was run: as §1
Canis familiaris [45] = assay: Inhibition of plasma total cholesterol in the normolipidemic dogs after day 0 of oral administration of 10 mg/kg/ day.; assay type: functional, Canis lupus familiaris; how it was run: as §1

COC(=O)N1CCN([C@H]2Cc3ccc(NC(=O)c4cccc(C)c4-c4ccc(C(F)(F)F)cc4)cc3C2)CC1
Lipid level (Canis familiaris [1]): <73 mg/dL
Lipid level (Canis familiaris [2]): 91 mg/dL
Lipid level (Canis familiaris [3]): <53 mg/dL
Reduction (Rattus norvegicus [4]): 15%
Reduction (Rattus norvegicus [5]): 70%
Reduction (Rattus norvegicus [6]): 80%
Lipid level (Canis familiaris [7]): <31 mg/dL
Lipid level (Canis familiaris [8]): 28 mg/dL
Lipid level (Canis familiaris [9]): <42 mg/dL
Lipid level (Canis familiaris [10]): 58 mg/dL
Lipid level (Canis familiaris [11]): 17 mg/dL
Lipid level (Canis familiaris [12]): 109 mg/dL
Lipid level (Canis familiaris [13]): 20 mg/dL
Lipid level (Canis familiaris [14]): 14 mg/dL
Lipid level (Canis familiaris [15]): 25 mg/dL
Lipid level (Canis familiaris [16]): 83 mg/dL
Lipid level (Canis familiaris [17]): 19 mg/dL
Lipid level (Canis familiaris [18]): 53 mg/dL
Reduction (Rattus norvegicus [19]): 56%
Lipid level (Canis familiaris [20]): 67 mg/dL
Lipid level (Canis familiaris [21]): 28 mg/dL
NS (Rattus norvegicus [22]): no significant change
Lipid level (Canis familiaris [23]): 120 mg/dL
Lipid level (Canis familiaris [24]): 18 mg/dL
Lipid level (Canis familiaris [25]): 37 mg/dL
Lipid level (Canis familiaris [26]): 127 mg/dL
Lipid level (Canis familiaris [27]): 38 mg/dL
Reduction (Rattus norvegicus [28]): 29%
Lipid level (Canis familiaris [29]): 79 mg/dL
Reduction (Rattus norvegicus [30]): 44%
Lipid level (Canis familiaris [31]): 38 mg/dL
Lipid level (Canis familiaris [32]): 20 mg/dL
Lipid level (Canis familiaris [33]): 79 mg/dL
Reduction (Rattus norvegicus [34]): 35%
Reduction (Rattus norvegicus [35]): 40%
Lipid level (Canis familiaris [36]): 24 mg/dL
pIC50 [37]: 7.40
Reduction (Rattus norvegicus [38]): 50%
Reduction (Rattus norvegicus [39]): 29%
Lipid level (Canis familiaris [40]): 62 mg/dL
Reduction (Rattus norvegicus [41]): 18%
Lipid level (Canis familiaris [42]): 28 mg/dL
Lipid level (Canis familiaris [43]): 26 mg/dL
Lipid level (Canis familiaris [44]): 50 mg/dL
Lipid level (Canis familiaris [45]): 143 mg/dL
